≈ marks a conversion by molar mass, not a printed value. Calls of active or inactive are those of the source.
Tests used:
[1] = system: Yersinia pseudotuberculosis YPIII; test: Inhibition of T3S in Yersinia pseudotuberculosis YPIII expressing yopE-luxAB at 1.56 uM after 3 hrs by luciferase reporter gene assay
In short: (§1)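 Strain YPIII pIB102 (yopE-luxAB) grown overnight at room temperature in BHI with 5 mM EGTA and 20 mM MgCl2 (calcium depletion), adjusted to OD600 0.088–0.095. Compound added from DMSO at 1.56–200 µM final (eight concentrations). Shaken 1 h at room temperature, then 2 h at 37 °C. Decanal added and light emission read immediately. Triplicates, repeated at least three times.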

[2] = system: Yersinia pseudotuberculosis YPIII; test: Inhibition of T3S in Yersinia pseudotuberculosis YPIII expressing yopE-luxAB at 3.13 uM after 3 hrs by luciferase reporter gene assay; in short: as §1
[3] = system: Yersinia pseudotuberculosis YPIII; test: Inhibition of T3S in Yersinia pseudotuberculosis YPIII expressing yopE-luxAB at 6.25 uM after 3 hrs by luciferase reporter gene assay; in short: as §1
[4] = system: Yersinia pseudotuberculosis YPIII; test: Inhibition of T3S in Yersinia pseudotuberculosis YPIII expressing yopE-luxAB at 12.5 uM after 3 hrs by luciferase reporter gene assay; in short: as §1
[5] = system: Yersinia pseudotuberculosis YPIII; test: Inhibition of T3S in Yersinia pseudotuberculosis YPIII expressing yopE-luxAB at 25 uM after 3 hrs by luciferase reporter gene assay; in short: as §1
[6] = system: Yersinia pseudotuberculosis YPIII; test: Inhibition of T3S in Yersinia pseudotuberculosis YPIII expressing yopE-luxAB at 50 uM after 3 hrs by luciferase reporter gene assay; in short: as §1
[7] = system: Yersinia pseudotuberculosis YPIII; test: Inhibition of T3S in Yersinia pseudotuberculosis YPIII expressing yopE-luxAB at 100 uM after 3 hrs by luciferase reporter gene assay; in short: as §1
[8] = system: Yersinia pseudotuberculosis YPIII; test: Inhibition of T3S in Yersinia pseudotuberculosis YPIII expressing yopE-luxAB at 200 uM after 3 hrs by luciferase reporter gene assay; in short: as §1
[9] = system: Yersinia pseudotuberculosis; test: Antibacterial activity against Yersinia pseudotuberculosis expressing pIB102 at 50 uM after 23 hrs by broth dilution assay; type: functional, organism-based
In short: (§2)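 Wild-type pIB102 grown overnight in LB at room temperature, diluted to OD600 = 0.1 in LB with 2.5 mM CaCl2. Compound added from DMSO stock to final 50 and 100 µM. Incubated at 37 °C with absorbance at 595 nm read over 23 h.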

Escherichia coli [10] = test: Antibacterial activity against Escherichia coli DH5[alpha] at 50 uM after 23 hrs by broth dilution assay; type: functional, organism-based
In short: (§3)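 Overnight LB culture of E. coli DH5α grown at 37 °C, diluted to OD600 0.1 in LB with 2.5 mM CaCl2; compound added from DMSO stock to final 50 or 100 µM. Incubated at 37 °C with absorbance at 595 nm followed over 23 h.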

[11] = system: Yersinia pseudotuberculosis; test: Antibacterial activity against Yersinia pseudotuberculosis expressing pIB102 at 100 uM after 23 hrs by broth dilution assay; type: functional, organism-based; in short: as §2
Escherichia coli [12] = test: Antibacterial activity against Escherichia coli DH5[alpha] at 100 uM after 23 hrs by broth dilution assay; type: functional, organism-based; in short: as §3
Chlamydia trachomatis = test: Antibacterial activity against Chlamydia trachomatis infected in human HeLa 229 cells after 35 hrs by fluorescence microscopy; type: functional
In short: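 HeLa 229 monolayers infected with C. trachomatis serovar L2, MOI 0.3; compounds diluted in RPMI 1640 with 10% FCS, 2 mM L-glutamine, 8 µg/mL gentamicin (DMSO final 1%) added 1 h post-infection at 50, 25, 12.5, 6.25, 3.13 µM. 35 h at 37 °C, 5% CO2; methanol fixation, immunostaining, fluorescence microscopy at 200×. MIC = lowest concentration with no intracellular inclusions; duplicates, ≥3 occasions.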

[13] = Cytotoxicity against human HeLa 229 cells assessed as cell viability at 50 uM after 28 hrs using resazurin staining by fluorescence microscopy; type: cell-based; settings: read-out: Activity
In short: (§4)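 HeLa 229 viability measured at 50 and 25 µM using resazurin added 4 h before read-out; cell-free wells with medium plus compound exclude chemical reduction of resazurin. Scored relative to DMSO control, plus microscopic scoring; non-toxic defined as at least 70% viability versus control. Triplicates, repeated at least three times.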

[14] = Cytotoxicity against human HeLa 229 cells assessed as cell viability at 25 uM after 28 hrs using resazurin staining by fluorescence microscopy; type: cell-based; settings: read-out: Activity; in short: as §4

Row | Structure (SMILES) | inhibition [1] [%] | inhibition [2] [%] | inhibition [3] [%] | inhibition [4] [%] | inhibition [5] [%] | inhibition [6] [%] | inhibition [7] [%] | inhibition [8] [%] | Activity [9] | Activity (Escherichia coli [10]) | Activity [11] | Activity (Escherichia coli [12]) | MIC (Chlamydia trachomatis) | viability at 28 h, 50 µM [13] [%] | viability at 28 h, 25 µM [14] [%]
1 | O=C(N/N=C/c1cccc(F)c1O)c1ccc([N+](=O)[O-])cc1 | 1 | 7 | 2 | 4 | 19 | 28 | 20 | 59 | inactive | inactive | inactive | inactive | 50 µM (≈ 15.2 µg/mL) | 72 | 75
2 | O=C(Cc1ccccc1)N/N=C/c1cc(Br)ccc1O | 15 | 4 | 10 | 7 | 15 | 26 | 39 | 50 | inactive | inactive | inactive | inactive | 50 µM (≈ 16.7 µg/mL) | 74 | 75
3 | COc1cccc(C(=O)N/N=C/c2cc(Br)ccc2O)c1 | 6 | 15 | 8 | 15 | 22 | 44 | 71 | 77 | inactive | inactive | inactive | inactive | 25 µM (≈ 8.73 µg/mL) | 65 | 73
4 | Cc1ccc(C(=O)N/N=C/c2cc(C(C)(C)C)ccc2O)cc1 | 13 | 6 | 14 | 18 | 20 | 17 | 24 | 25 | inactive | inactive | inactive | inactive | 50 µM (≈ 15.5 µg/mL) | 79 | 80
5 | CC(C)(C)c1ccc(O)c(/C=N/NC(=O)Cc2ccccc2)c1 | 9 | 13 | 9 | 4 | 10 | 26 | 20 | 25 | inactive | inactive | inactive | inactive | inactive | 79 | 83
6 | O=C(N/N=C/c1cc(Br)ccc1O)c1ccccc1Cl | 10 | 10 | 10 | 13 | 11 | 38 | 58 | 61 | inactive | inactive | inactive | inactive | 50 µM (≈ 17.7 µg/mL) | 60 | 77
7 | O=C(N/N=C/c1ccc(Cl)cc1O)c1ccncc1 | 5 | -1 | 3 | 4 | 27 | 84 | 96 | 95 | inactive | inactive | inactive | inactive | inactive | 67 | 72
8 | CC(C)(C)c1ccc(O)c(/C=N/NC(=O)CC23CC4CC(CC(C4)C2)C3)c1 | -6 | 3 | 10 | 13 | 17 | 10 | 17 | -1 | inactive | inactive | inactive | inactive | – | – | –
9 | O=C(N/N=C/c1ccc(Cl)cc1O)c1ccc(Br)cc1 | -6 | 11 | 14 | 26 | 29 | 27 | 22 | 10 | inactive | inactive | inactive | inactive | – | – | –
10 | COc1cc(Br)cc(/C=N/NC(=O)Cc2ccccc2)c1O | 10 | 18 | 12 | 15 | 9 | 22 | 57 | 65 | inactive | inactive | inactive | inactive | inactive | 33 | 58
11 | O=C(N/N=C/c1cc(Cl)cc(Cl)c1O)c1ccccc1[N+](=O)[O-] | -4 | 16 | 8 | 4 | 18 | 61 | 88 | 92 | inactive | inactive | inactive | inactive | – | – | –
12 | COc1cc(C(=O)N/N=C/c2cc(Cl)cc(Cl)c2O)cc(OC)c1OC | -10 | 13 | 8 | 14 | 18 | 27 | 29 | 40 | inactive | inactive | inactive | inactive | – | – | –
13 | COc1cc(Br)cc(/C=N/NC(=O)c2sc3ccccc3c2Cl)c1O | -6 | 10 | 12 | 20 | 23 | 34 | 40 | 39 | inactive | inactive | inactive | inactive | – | – | –
14 | O=C(N/N=C/c1ccc(O)c(O)c1O)c1ccccc1[N+](=O)[O-] | -8 | 5 | 16 | 20 | 22 | 36 | 74 | 96 | inactive | inactive | inactive | inactive | – | – | –
15 | COc1ccc(/C=N/NC(=O)c2sc3ccccc3c2Cl)c(O)c1 | -2 | -2 | 10 | 12 | 15 | 27 | 35 | 50 | inactive | inactive | inactive | inactive | – | – | –
16 | N#CCC(=O)N/N=C/c1cc(Br)ccc1O | 0 | 11 | 6 | 22 | 55 | 86 | 97 | 99 | inactive | inactive | inactive | inactive | – | – | –

— ChEMBL document CHEMBL1156948, “Statistical molecular design of a focused salicylidene acylhydrazide library and multivariate QSAR of inhibition of type III secretion in the Gram-negative bacterium Yersinia” (Bioorg Med Chem, 2010)
